Assay results gathered from unrelated publications.
Each line is one published result; the experiments were not run side by side.
Target: Protein kinase C epsilon type (PRKCE, Homo sapiens, UniProt Q02156)
Residues used in one study (Q02156 1-737): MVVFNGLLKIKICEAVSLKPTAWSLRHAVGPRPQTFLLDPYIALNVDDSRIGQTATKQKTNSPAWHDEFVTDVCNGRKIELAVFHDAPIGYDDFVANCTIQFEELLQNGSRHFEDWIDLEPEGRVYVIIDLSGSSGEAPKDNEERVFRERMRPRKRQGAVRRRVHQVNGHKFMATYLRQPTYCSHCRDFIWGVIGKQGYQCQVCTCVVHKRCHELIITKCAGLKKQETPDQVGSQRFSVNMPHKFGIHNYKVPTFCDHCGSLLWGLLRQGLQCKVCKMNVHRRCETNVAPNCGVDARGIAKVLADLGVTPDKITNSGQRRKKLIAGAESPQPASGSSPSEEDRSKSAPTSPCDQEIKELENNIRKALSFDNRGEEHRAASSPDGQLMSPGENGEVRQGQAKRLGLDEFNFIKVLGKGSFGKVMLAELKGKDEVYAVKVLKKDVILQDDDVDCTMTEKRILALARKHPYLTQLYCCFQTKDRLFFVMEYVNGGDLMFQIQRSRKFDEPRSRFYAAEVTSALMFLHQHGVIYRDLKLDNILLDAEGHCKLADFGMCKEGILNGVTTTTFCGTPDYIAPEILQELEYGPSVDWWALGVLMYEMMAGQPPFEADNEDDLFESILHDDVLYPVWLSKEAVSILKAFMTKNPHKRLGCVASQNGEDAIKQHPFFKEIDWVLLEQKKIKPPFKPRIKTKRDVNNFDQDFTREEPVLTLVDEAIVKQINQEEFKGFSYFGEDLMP

Cn1cc(-c2cc(F)cc(N3CCn4c(cc5c4CCCC5)C3=O)c2CO)cc(Nc2ccc(N3CCN(C4COC4)CC3)cn2)c1=O — inhibition (enzyme activity, inhibitor; 0.1 µM): -4%
COc1cc(Nc2ncc(F)c(Nc3ccc4c(n3)NC(=O)C(C)(C)O4)n2)cc(OC)c1OC — inhibition (binding; 10 µM): 73%
C#Cc1n[nH]c2c(-c3cn([C@@H](C)c4ccccn4)c(=O)[nH]c3=O)cc(F)cc12 — inhibition (enzyme activity, inhibitor; 0.1 µM): 4.1%
COc1ncccc1-c1cnn2ccc(N3CCN(C(=O)OC(C)C)CC3)nc12 — remaining binding (binding, competition with immobilised ligand; 1 µM): 76%
CC(C)(C)c1cc(C=C(C#N)C#N)cc(Br)c1O — remaining activity (enzyme activity, inhibitor; 0.5 µM): 108%
Cn1cncc1[C@](O)(COc1ccc(C#N)cc1-c1ccc(OC(F)(F)F)cc1)c1ccc(C#N)cc1 — remaining binding (cell-free assay, competition with immobilised ligand; 1 µM): 79%
O=c1[nH]c2ccccc2n1C1CCN(Cc2ccc(-c3[nH]c4cc5ncnc5cc4nc3-c3ccccc3)cc2)CC1 — remaining signal (cell-free assay; 0.5 µM): 109%
Cn1cc(-c2cccc(N3CCc4c(sc5c4CC(C)(C)C5)C3=O)c2CO)cc(Nc2ccncn2)c1=O — inhibition (enzyme activity, inhibitor; 1 µM): 1%
